ChEMBL document CHEMBL1159047, “Synthesis and biological evaluation of antitumour-active betulin derivatives” (Bioorg Med Chem, 2010)
Activity calls are given as the source filed them. The calls are words filed in the database; no cut-off is given here.

Columns and labels:
[1] = Cytotoxicity against human 518A2 cells after 96 hrs by SRB assay; assay type: functional, cell-based; conditions: 518A2, 96 h
Method in brief: (§1)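 Monolayer cells grown in RPMI 1640 with 10% heat-inactivated FBS and penicillin/streptomycin at 37 °C, 5% CO2. Cells were seeded and, after 24 h, exposed to serial dilutions (0–30 µM; DMSO or DMF ≤0.5% final) for 96 h. They were then fixed with 10% TCA at 4 °C, stained with 0.4% SRB and dissolved in 10 mM Tris, with absorbance read at 570 nm. IC50 comes from semi-log dose–response curves of survival versus untreated controls, from ≥3 independent experiments.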

A-431 = experiment: Cytotoxicity against human A431 cells after 96 hrs by SRB assay; assay type: functional, cell-based; conditions: A-431, 96 h; method in brief: as §1
[2] = Cytotoxicity against human A253 cells after 96 hrs by SRB assay; assay type: functional, cell-based; conditions: A253, 96 h; method in brief: as §1
FaDu [3] = experiment: Cytotoxicity against human FADU cells after 96 hrs by SRB assay; assay type: functional, cell-based; method in brief: as §1
A549 [4] = experiment: Cytotoxicity against human A549 cells after 96 hrs by SRB assay; assay type: functional, cell-based; conditions: A549, 96 h; method in brief: as §1
A2780 [5] = experiment: Cytotoxicity against human A2780 cells after 96 hrs by SRB assay; assay type: functional, cell-based; conditions: A2780, 96 h; method in brief: as §1
DLD-1 [6] = experiment: Cytotoxicity against human DLD1 cells after 96 hrs by SRB assay; assay type: functional, cell-based; conditions: DLD-1, 96 h; method in brief: as §1
HCT-8 = experiment: Cytotoxicity against human HCT8 cells after 96 hrs by SRB assay; assay type: functional, cell-based; conditions: HCT-8, 96 h; method in brief: as §1
HCT-116 = experiment: Cytotoxicity against human HCT116 cells after 96 hrs by SRB assay; assay type: functional, cell-based; conditions: HCT-116, 96 h; method in brief: as §1
HT-29 = experiment: Cytotoxicity against human HT-29 cells after 96 hrs by SRB assay; assay type: functional, cell-based; conditions: HT-29, 96 h; method in brief: as §1
SW480 [7] = experiment: Cytotoxicity against human SW480 cells after 96 hrs by SRB assay; assay type: functional, cell-based; conditions: SW480, 96 h; method in brief: as §1
8505C [8] = experiment: Cytotoxicity against human 8505C cells after 96 hrs by SRB assay; assay type: functional, cell-based; method in brief: as §1
SW-1736 [9] = experiment: Cytotoxicity against human SW1736 cells after 96 hrs by SRB assay; assay type: functional, cell-based; conditions: SW-1736, 96 h; method in brief: as §1
MCF7 = experiment: Cytotoxicity against human MCF7 cells after 96 hrs by SRB assay; assay type: functional, cell-based; conditions: MCF7, 96 h; method in brief: as §1
[10] = Cytotoxicity against human Liposarcoma cells after 96 hrs by SRB assay; assay type: functional, cell-based; method in brief: as §1
518A2 = experiment: Growth inhibition of human 518A2 cells at 30 uM after 96 hrs by SRB assay; assay type: functional, cell-based
Method in brief: (§2)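 Same SRB set-up: RPMI 1640 with 10% FBS at 37 °C, 5% CO2, and a 96 h exposure starting 24 h after seeding (DMSO or DMF ≤0.5% final). Percent viable cells relative to untreated controls is read at 30 µM, the top concentration of the 0–30 µM dilution series. Cells were fixed with TCA, stained with SRB and read at 570 nm; ≥3 independent experiments.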

FaDu [11] = experiment: Growth inhibition of human FADU cells at 30 uM after 96 hrs by SRB assay; assay type: functional, cell-based; method in brief: as §2
DLD-1 [12] = experiment: Growth inhibition of human DLD1 cells at 30 uM after 96 hrs by SRB assay; assay type: functional, cell-based; method in brief: as §2
SW480 [13] = experiment: Growth inhibition of human SW480 cells at 30 uM after 96 hrs by SRB assay; assay type: functional, cell-based; method in brief: as §2
8505C [14] = experiment: Growth inhibition of human 8505C cells at 30 uM after 96 hrs by SRB assay; assay type: functional, cell-based; method in brief: as §2
Homo sapiens = organism: Homo sapiens; experiment: Growth inhibition of human Liposarcoma cells at 30 uM after 96 hrs by SRB assay; assay type: functional; method in brief: as §2
A549 [15] = experiment: Growth inhibition of human A549 cells at 30 uM after 96 hrs by SRB assay; assay type: functional, cell-based; method in brief: as §2
A2780 [16] = experiment: Growth inhibition of human A2780 cells at 30 uM after 96 hrs by SRB assay; assay type: functional, cell-based; method in brief: as §2
SW-1736 [17] = experiment: Growth inhibition of human SW1736 cells at 30 uM after 96 hrs by SRB assay; assay type: functional, cell-based; method in brief: as §2

Structure (SMILES)	IC50 [1] [µM]	IC50 (A-431) [µM]	IC50 [2] [µM]	IC50 (FaDu [3]) [µM]	IC50 (A549 [4]) [µM]	IC50 (A2780 [5]) [µM]	IC50 (DLD-1 [6]) [µM]	IC50 (HCT-8) [µM]	IC50 (HCT-116) [µM]	IC50 (HT-29) [µM]	IC50 (SW480 [7]) [µM]	IC50 (8505C [8]) [µM]	IC50 (SW-1736 [9]) [µM]	IC50 (MCF7) [µM]	IC50 [10] [µM]	further results
C=C(C)[C@@H]1CC[C@]2(C(=O)CC(=O)OCC)CC[C@]3(C)[C@H](CC[C@@H]4[C@@]5(C)CC[C@H](OC)C(C)(C)[C@@H]5CC[C@]43C)[C@@H]12	6.3	3.9	7.4	6.5	5.3	4.3	7.9	4.1	3.6	4.1	5.9	7.9	7.2	4.7	6.4	–
C=C(C)[C@@H]1CC[C@]2([C@H](O)CC(=O)CC(=O)OCC)CC[C@]3(C)[C@H](CC[C@@H]4[C@@]5(C)CC[C@H](OC)C(C)(C)[C@@H]5CC[C@]43C)[C@@H]12	19.4	20.7	17	16.2	14.6	12.1	14	12.5	14.6	16.8	15.3	17.6	13.8	20.7	17.8	–
C=C(C)[C@@H]1CC[C@]2(C(=O)CC(=O)OCC)CC[C@]3(C)[C@H](CC[C@@H]4[C@@]5(C)CC[C@H](OC(C)=O)C(C)(C)[C@@H]5CC[C@]43C)[C@@H]12	2.5	2.6	2.2	3	2.2	1.8	3.9	3	2.4	12	2.2	2.3	2.3	6.8	2.2	–
C=C(C)[C@@H]1CC[C@]2([C@H](O)CC(=O)CC(=O)OCC)CC[C@]3(C)[C@H](CC[C@@H]4[C@@]5(C)CC[C@H](OC(C)=O)C(C)(C)[C@@H]5CC[C@]43C)[C@@H]12	11.6	16.1	10	10.5	16.8	9.1	9.3	11.3	13	18.5	13	9.6	10.6	13.9	9	–
C=C(C)[C@@H]1CC[C@]2([C@H](O)CC(=O)OCC)CC[C@]3(C)[C@H](CC[C@@H]4[C@@]5(C)CC[C@H](OC(C)=O)C(C)(C)[C@@H]5CC[C@]43C)[C@@H]12	–	18.7	–	–	28.2	21	–	16.5	13	21.8	–	–	23.5	27.3	–	growth inhibition (GI) (518A2): inactive; growth inhibition (GI) (FaDu [11]): inactive; growth inhibition (GI) (DLD-1 [12]): inactive; growth inhibition (GI) (SW480 [13]): inactive; growth inhibition (GI) (8505C [14]): inactive; growth inhibition (GI) (Homo sapiens): inactive
C=C(C)[C@@H]1CC[C@]2([C@H]3CO3)CC[C@]3(C)[C@H](CC[C@@H]4[C@@]5(C)CC[C@H](O)C(C)(C)[C@@H]5CC[C@]43C)[C@@H]12	–	23.5	20.1	–	–	–	–	24.6	20.3	18.2	16.8	24.3	–	28.6	24.7	growth inhibition (GI) (518A2): inactive; growth inhibition (GI) (FaDu [11]): inactive; growth inhibition (GI) (A549 [15]): inactive; growth inhibition (GI) (A2780 [16]): inactive; growth inhibition (GI) (DLD-1 [12]): inactive; growth inhibition (GI) (SW-1736 [17]): inactive
CCOC(=O)CC(=O)C[C@H]1O[C@@H]2[C@@H]3[C@H]4CC[C@@H]5[C@@]6(C)CC[C@H](OC(C)=O)C(C)(C)[C@@H]6CC[C@@]5(C)[C@]4(C)CC[C@@]31CCC2(C)C	10.4	9.8	10.9	7	5.2	4.7	7.2	6.1	7	13.2	5.8	8.9	11.3	9.2	10.5	–
